Measured values taken from ChEMBL document CHEMBL1132405, “Synthesis and SAR of 1-alkyl-2-phenylethylamine derivatives designed from N,N-dipropyl-4-methoxy-3-(2-phenylethoxy)phenylethylamine to discover sigma(1) ligands” (J Med Chem, 1999).
pIC50: −log10 of the molar value.

Experiments:
D(2) dopamine receptor = D(2) dopamine receptor (Rattus norvegicus, UniProt P61169); test: In vitro binding affinity at Dopamine receptor D2 of rat striatal membranes by [3H]-raclopride displacement.
[1] = (§1) In vitro binding affinity at Sigma opioid receptor type 1 on guinea pig brain membranes by [3H]pentazocine displacement.; parameters: species or system Membrane
[2] = as §1; parameters: species or system Membrane; remark: listed apart in the source
In short: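 IC50 from displacement curves at 10 concentrations of each compound, each run in duplicate. Values are means of 1–3 separate experiments, with variation between experiments below 15%.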

Sequence of D(2) dopamine receptor (P61169 whole entry): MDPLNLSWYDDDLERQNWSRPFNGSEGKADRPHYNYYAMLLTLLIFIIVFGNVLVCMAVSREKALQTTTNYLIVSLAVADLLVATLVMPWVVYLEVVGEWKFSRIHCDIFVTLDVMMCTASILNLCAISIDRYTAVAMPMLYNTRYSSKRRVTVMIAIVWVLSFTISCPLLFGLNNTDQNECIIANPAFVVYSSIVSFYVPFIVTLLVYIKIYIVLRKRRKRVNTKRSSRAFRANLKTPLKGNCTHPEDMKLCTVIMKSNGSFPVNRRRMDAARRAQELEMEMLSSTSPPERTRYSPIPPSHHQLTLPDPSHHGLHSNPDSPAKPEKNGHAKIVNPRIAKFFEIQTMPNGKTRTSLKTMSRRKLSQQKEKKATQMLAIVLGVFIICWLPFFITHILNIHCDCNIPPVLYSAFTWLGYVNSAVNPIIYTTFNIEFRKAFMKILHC

With `CCCN(CCC)C(CC)Cc1ccc(OC)c(OCCc2ccccc2)c1` (stereo unspecified) the pIC50 (D(2) dopamine receptor) was < 6.00.

In the case of `CCCNC(CCC)Cc1ccc(OC)c(OCCc2ccccc2)c1` (stereo unspecified), the pIC50 [1] was 8.39 and the pIC50 (D(2) dopamine receptor) was < 6.00.

In the case of `CCCCCCC(Cc1ccc(OC)c(OCCc2ccccc2)c1)NCCC` (stereo unspecified), the pIC50 [1] was 8.09 and the pIC50 (D(2) dopamine receptor) was < 6.00.

With `CCCCCC(Cc1ccc(OC)c(OCCc2ccccc2)c1)NCCC` (stereo unspecified) the pIC50 [1] was 8.66 and the pIC50 (D(2) dopamine receptor) was < 6.00.

With `CCCCC(Cc1ccc(OC)c(OCCc2ccccc2)c1)NCCC` (single isomer, unassigned; (-)) the pIC50 [1] was 9.15 and the pIC50 (D(2) dopamine receptor) was < 6.00.

With `CCCCC(Cc1ccc(OC)c(OCCc2ccccc2)c1)NCCC` (stereo unspecified) [listing 1 of 2 here] the pIC50 [1] was 8.72 and the pIC50 (D(2) dopamine receptor) was < 6.00.

With `CCCC(Cc1ccc(OC)c(OCCc2ccccc2)c1)N(CCC)CCC` (stereo unspecified) the pIC50 [1] was 8.09 and the pIC50 (D(2) dopamine receptor) was < 6.00.

In the case of `CCCNC(CCC(C)C)Cc1ccc(OC)c(OCCc2ccccc2)c1` (stereo in doubt; 6i), the pIC50 [1] was 8.80 and the pIC50 (D(2) dopamine receptor) was < 6.00.

With `CCCNCCc1ccc(OC)c(OCCc2ccccc2)c1` the pIC50 (D(2) dopamine receptor) was < 6.00.

With `CCCN(CCC)CCc1ccc(OC)c(OCCc2ccccc2)c1` the pIC50 (D(2) dopamine receptor) was < 6.00 and the pIC50 [2] was 8.82.

In the case of `COc1ccc(CCN)cc1OCCc1ccccc1`, the pIC50 (D(2) dopamine receptor) was < 6.00.

For `CCCNC(CC)Cc1ccc(OC)c(OCCc2ccccc2)c1` (stereo unspecified), the pIC50 [1] was 8.74 and the pIC50 (D(2) dopamine receptor) was < 6.00.

In the case of `CCCNC(CCC(C)C)Cc1ccc(OC)c(OCCc2ccccc2)c1` (single isomer, unassigned; (-)), the pIC50 [1] was 9.30 and the pIC50 (D(2) dopamine receptor) was < 6.00.

Molecule `CCCCC(Cc1ccc(OC)c(OCCc2ccccc2)c1)NCCC` (stereo unspecified) [listing 2 of 2 here] has a pIC50 [1] of 7.47.

In the case of `COc1ccc(CCN2CCCC2)cc1OCCc1ccccc1`, the pIC50 (D(2) dopamine receptor) was < 6.00.

With `CCCNC(CCC(C)C)Cc1ccc(OC)c(OCCc2ccccc2)c1` (stereo in doubt; 6i(+)) the pIC50 [1] was 7.66.
